Broadly, the IC50 is the concentration that gives 50% inhibition. In general, inhibition refers to the percentage by which the read-out fell short of the control.

The values below come from ChEMBL document CHEMBL5329162, “The sulfonadyns: a class of aryl sulfonamides inhibiting dynamin I GTPase and clathrin mediated endocytosis are anti-seizure in animal models” (RSC Med Chem, 2023).

Test [1] is described as follows: Inhibition of clathrin-mediated endocytosis in serum-starved human U2OS cells assessed as reduction in Tfn-A594 uptake pretreated for 30 mins followed by Tfn-A594 addition and measured after 8 mins. Type of test: cell-based. The method, boiled down: (§1)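 U2OS cells on fibronectin-coated plates, serum-starved 16 h, then compound (usually 6 concentrations, 1–300 μM) or vehicle for 30 min, then Tfn-A594 4 μg mL⁻¹ for 8 min at 37 °C. Surface Tfn acid-stripped (pH 2.8), PFA-fixed, DAPI-stained; automated imaging of integrated Tfn intensity per cell, as % of vehicle. DMSO at most 1%.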

A short description of test [2]: (§2) Inhibition of phosphotidylserine liposome-stimulated sheep brain Dynamin 1 GTPase activity using GTP as substrate by malachite green assay. Type of test: tissue-based, Ovis aries. The method, boiled down: (§3)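 Native dynamin I from sheep brain (membrane extraction, GST-Amph2-SH3-sepharose affinity), stimulated by sonicated phosphatidylserine liposomes; GTP hydrolysis read as orthophosphate by malachite green. DMSO at most 3.3% final. […] 300 μM is the top concentration tested.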

The species named for test [3] is Rattus norvegicus. In words: Inhibition of synaptic vesicle endocytosis in Sprague-Dawley rat cerebrum synaptosomes assessed as reduction in depolarisation-stimulated FM4-64 uptake preincubated for 30 mins followed by FM4-64 addition for 2 mins and further depolarised for 2 mins by fluorescent imaging analysis. The conditions noted are these: for inhibition: Synaptosome, time 34.0 min. Type of test: functional, Synaptosome. The method, boiled down: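 Purified rat cerebrum synaptosomes (male, 6–8 weeks) attached to plates at 30 °C in Krebs buffer with 0.1 mM CaCl₂, pH 7.4. Compound or DMSO (1%) for 30 min, then 1 μM FM 4-64 for 2 min, then 80 mM KCl depolarisation for 2 min. Imaged ex 476–524/em 608–742 nm; intensity normalised to control uptake (1.0).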

Test [4] relates to Mus musculus. In words: Antiseizure activity against electrically stimulated seizure in C57BL/6 mouse model assessed as increase in current required to provoke seizures at 400 mg/kg, ip pretreated for 30 mins followed by electrical stimulation at 6 Hz. Type of test: functional, organism-based. Put shortly:
(§4)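 Mouse 6 Hz corneal stimulation (0.2 ms rectangular pulse, 3 s, varying current). Given ip 30 min before stimulation; DMA 20%/Tween-80 5%/PEG300 75% vehicle for test doses (10, 30, 60 mg kg⁻¹), 0.9% saline for valproate (400 mg kg⁻¹). Seizure scored as stunned/fixed posture, rearing, forelimb clonus or twitching. EC50 current by up-and-down method, 2 mA steps; each mouse used once; Mann–Whitney U vs vehicle.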

Test [5] is filed under the species Ovis aries. Described as §2. Type of test: tissue-based. The method, boiled down: as §3
The species entered for test [6] is Rattus norvegicus. The test is described as follows: Inhibition of exocytosis in Sprague-Dawley rat brain synaptosome assessed as effect on Ca2+ dependent glutamate release at 80 uM preincubated for 1 mins in presence of NADP followed by glutamate dehydrogenase addition and further stimulated with 4-aminopyridine for 4 mins by spectrofluorimeter. Type of test: functional. As to conditions: time 5.0 min. Put shortly:
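Synaptosomes (0.6 mg in 2 ml) in Krebs-like buffer, pH 7.4, 37 °C, containing 1.2 mM CaCl₂ or calcium-free with 1 mM EGTA. Started with 1 mM NADP; glutamate dehydrogenase 50 U added after 1 min; 4-aminopyridine stimulation after 4 min. Released glutamate followed as NADPH fluorescence (ex 340/em 460 nm).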

Test [7] has as its system Mus musculus. In words: Antiseizure activity against electrically stimulated seizure in C57BL/6 mouse model assessed as increase in seizures threshold at 30 to 60 mg/kg, ip pretreated for 30 mins followed by electrical stimulation at 6 Hz. It is filed as functional, organism-based. As to conditions: dose 30-60 mg/kg. Put shortly:
as §4

The species named for test [8] is Ovis aries. The test is described as follows: Competitive inhibition of phosphotidylserine liposome-stimulated sheep brain Dynamin 1 GTPase activity using varying concentrations of Mg2+.GTP as substrate at 3 to 7 uM by Lineweaver-Burk plot analysis. Type of test: tissue-based. As to conditions: dose 3-7 µM.
The subject of test [9] is Mus musculus. In words: Antiseizure activity against electrically stimulated seizure in C57BL/6 mouse model assessed as increase in seizures threshold at 10 mg/kg, ip pretreated for 30 mins followed by electrical stimulation at 6 Hz. Type of test: functional, organism-based. Put shortly:
as §4

Test [10] in a line: Inhibition of clathrin-mediated endocytosis in human U2OS cells assessed as reduction in Tfn-A594 uptake pretreated for 30 mins. Type of test: cell-based. The method, boiled down: as §1
Test [11] is filed under the species Ovis aries. The test is described as follows: Inhibition of phosphotidylserine liposome-stimulated sheep brain Dynamin 1 GTPase activity using GTP as substrate at 300 uM by malachite green assay relative to control. Type of test: tissue-based. The method, boiled down: as §3

Each structure is given as a SMILES string. Calls of active or inactive are those of the source. Bounds are passed on as bounds.

In the case of `CN(C)c1cccc2c(S(=O)(=O)NCCCCCN)cccc12`, the figures for the IC50 (in [1]; in test [2]; in the test listed under Rattus norvegicus [3]) were 205 µM, 45.1 µM and > 300 µM, respectively. `O=S(=O)(NCCNC/C=C/c1ccccc1)c1cccc2cnccc12` gave an IC50 in test [2] of 38.2 µM. The same measure, in the same setting: in the case of `O=S(=O)(NCCCNC/C=C/c1ccc(Br)cc1)c1cccc2cnccc12` it was 7.1 µM; in that of `O=S(=O)(NCCNC/C=C/c1ccc(Br)cc1)c1cccc2cccnc12`, 9.5 µM. As for `O=S(=O)(NCCNC/C=C/c1ccc(Cl)cc1)c1cccc2cnccc12`, half-maximal inhibition in [2] (IC50) required 9.2 µM. Still for that read-out and setting: in the case of `O=S(=O)(NCCNCCc1ccccc1)c1cccc2cnccc12` it was 96.8 µM; in that of `O=S(=O)(NCCNC/C=C/c1ccc(C(F)(F)F)cc1)c1cccc2cnccc12`, 12.4 µM; in that of `CN(C/C=C/c1ccc(Br)cc1)CCN(C)S(=O)(=O)c1cccc2ccccc12`, 8.7 µM. Same read-out and setting: in the case of `O=S(=O)(NCCNCCCc1ccccc1)c1cccc2cnccc12` it was 30.1 µM. With `O=S(=O)(NCCNC/C=C/c1ccc(Br)cc1)c1ccc2ccccc2c1`, the IC50 in [1] stood at 9.3 µM; in test [2], 3.6 µM. Also, in the test filed under Rattus norvegicus [3], the inhibition result was “inactive”. Taken in the same sequence, the figures for `O=S(=O)(NCCCCCCNC/C=C/c1ccc(Br)cc1)c1cccc2ccccc12` were 27.1 µM, 5.2 µM and “inactive”.

As for `CCCC(CCC)C(=O)O`, the result with Mus musculus [4] was Active.

`O=S(=O)(NCCNC/C=C/c1ccc(Br)cc1)c1cccc2ccccc12`: the IC50 in test [1] amounted to 12.4 µM; in test [2] it was 4.4 µM. In addition, the inhibition result in the test listed under Rattus norvegicus [3] is “inactive”. As for `CC(C)(C)c1ccc(/C=C/CNCCNS(=O)(=O)c2cccc3cnccc23)cc1`, 6.6 µM corresponded to half-maximal inhibition in test [2] (IC50).

`CN(C/C=C/c1ccc(Br)cc1)CCNS(=O)(=O)c1cccc2ccccc12`: in test [2], the concentration for half-maximal inhibition (IC50) was found to be 10.5 µM. Regarding `NCCNS(=O)(=O)c1cccc2cnccc12`, the inhibition entry in the test listed under Ovis aries [5] was “inactive”. Turning to `O=S(=O)(NCCCCNC/C=C/c1ccc(Br)cc1)c1cccc2cnccc12`, 8.1 µM corresponded to half-maximal inhibition in test [2] (IC50). Turning to `O=S(=O)(NCCCNC/C=C/c1ccc(Br)cc1)c1cccc2ccccc12`, in the test listed under Rattus norvegicus [6], the inhibition result is “inactive”. Further, the IC50 in test [1] amounted to 27.3 µM; in test [2], 3.5 µM; in the test filed under Rattus norvegicus [3] it was 12.3 µM. Also, the outcome in the test on Mus musculus [7] was Active. In the test listed under Ovis aries [8], the inhibition entry is “Active”. For the same molecule, in the test on Mus musculus [9], the outcome was inactive. On to `O=C(N/N=C/c1cc(O)c(O)cc1O)c1cc2ccccc2cc1O`, for which, in [10], the IC50 is 5.7 µM. As to `O=C(/C=C/c1ccc(Br)cc1)NCCNS(=O)(=O)c1cccc2cnccc12`, in the test listed under Ovis aries [11], the inhibition was < 50%. Besides, the IC50 in [2] is > 300 µM. `O=S(=O)(c1cccc2cnccc12)N1CCN(C/C=C/c2ccc(Br)cc2)CC1` had an IC50 in test [2] of 58.2 µM. `CN(C)c1ccc(/C=C/CNCCNS(=O)(=O)c2cccc3cnccc23)cc1` had an IC50 in test [2] of 19.9 µM.

As for `O=S(=O)(NCCCCCCNC/C=C/c1ccc(Br)cc1)c1cccc2cnccc12`, the IC50 in test [1] amounted to 15.9 µM; in test [2], 3.7 µM; in the test filed under Rattus norvegicus [3] it was 265 µM. Moreover, in the test listed under Ovis aries [8], the inhibition entry was “Active”. Consider `Cc1ccc(/C=C/CNCCNS(=O)(=O)c2cccc3cnccc23)cc1`, for which the IC50 in [2] is 22.4 µM.

Take `O=S(=O)(NCCCCNC/C=C/c1ccc(Br)cc1)c1cccc2ccccc12`: the IC50 amounted to 11.3 µM in test [1] and 3 µM in [2]. The inhibition entry in the test filed under Rattus norvegicus [3] was “inactive”. In the case of `CN(C)c1cccc2c(S(=O)(=O)NCCNC/C=C/c3ccc(Br)cc3)cccc12`, the IC50 in test [1] was found to be 29 µM; in test [2], 3.9 µM; in the test listed under Rattus norvegicus [3] it was 127 µM. In [2], `O=S(=O)(NCCNC/C=C/c1ccc(Br)cc1)c1cccc2cnccc12` gave an IC50 of 7 µM.

In test [2], `O=S(=O)(NCCNC/C=C/c1ccc(F)cc1)c1cccc2cnccc12` yielded an IC50 of 20.3 µM.
